Source: publication PMC2847151 (Neurogenetics, 2009)

Assays:
Med25 expression = assay: Med25 qRT-PCR expression in sciatic nerve of treated Pmp22 transgenic; assay type: in vivo, rat
In short: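 Pmp22-transgenic rats received a progestin diet (20 mg/kg), a progesterone-receptor antagonist, or placebo (12, 12 and 8 animals). RNA was Trizol-extracted from sciatic nerve. Med25 was quantified by TaqMan qRT-PCR with unlabelled forward/reverse primers and a 5′-FAM probe, in triplicate, normalised to 18S rRNA run in parallel. Runs were repeated with GAPDH as the internal control.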

Pmp22 transgenic rats = details: progesterone antagonist, ref [31]; cited from earlier work
Pmp22 expression = details: peripheral nerves of Pmp22 transgenic rats; ref [31]; cited from earlier work
[1] = system: SH3 domain of the Src-family kinase Lck (LckSH3); assay: Fluorescence titration binding of synthetic MED25 peptides to Lck SH3; details: AblSH3 vs LckSH3
[2] = target: SH3 domain of the Src-family kinase Lck (LckSH3) (Homo sapiens, UniProt P06239); assay: as above
Sequence of SH3 domain of the Src-family kinase Lck (LckSH3) (Homo sapiens, UniProt P06239) (P06239 61-121 limits assumed): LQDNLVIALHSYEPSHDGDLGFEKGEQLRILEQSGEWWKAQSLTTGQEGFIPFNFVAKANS

[3] = target: SH3 domain of Abl (AblSH3) (Homo sapiens, UniProt P00519); assay: Fluorescence titration binding of synthetic MED25 peptides to Abl SH3
Sequence of SH3 domain of Abl (AblSH3) (P00519 61-121 limits assumed): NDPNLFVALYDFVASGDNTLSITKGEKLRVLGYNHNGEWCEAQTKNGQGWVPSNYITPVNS

CN(C)c1ccc([C@H]2C[C@]3(C)[C@@H](CC[C@]3(O)CCCO)[C@@H]3CCC4=CC(=O)CCC4=C32)cc1 [onapristone]
Med25 expression after treatment (Med25 expression; Pmp22^++/+ rats, onapristone): no significant reducing effect | phenotype (Pmp22 transgenic rats): improvement of the phenotype | Pmp22 expression (Pmp22 expression): decreases its expression

CC(=O)[C@H]1CC[C@H]2[C@@H]3CCC4=CC(=O)CC[C@]4(C)[C@H]3CC[C@]12C [progesterone]
Med25 expression after treatment (Med25 expression; Pmp22^++/+ male rats, progesterone 20 mg/kg diet): further increase of the Med25 expression | Pmp22 expression (Pmp22 expression): increases Pmp22 expression

Ac-QLPPGPPGAPKPPPAS-NH2 [wild-type MED25, Ac-QLPPGPPGAPKPPPAS-CONH2]
binding affinity Abl SH3 compared with Lck SH3 (specificity) [1]: significantly stronger to Abl than to Lck

Ac-QLPPGPPGVPKPPPAS-NH2 [mutant, Ac-QLPPGPPGVPKPPPAS-CONH2]
binding affinity Abl SH3 compared with Lck SH3 (specificity) [1]: very similar affinity | Kd [2]: 5.38 ± 1.05 µM | Kd [3]: 2.91 ± 0.66 µM | affinity for Abl SH3, effect of mutation ([3]; mutant vs wild-type peptide): almost unaltered by the mutation
